Test results reported in ChEMBL document CHEMBL2150931, “Design, synthesis, and biological activity of a novel series of human sirtuin-2-selective inhibitors” (J Med Chem, 2012).
Active and inactive are the calls of the source. No cut-off for these calls is given here.

Key:
[1] = biological target: T1, NAD-dependent protein deacetylase sirtuin-2 (Homo sapiens) (UniProt Q8IXJ6); settings: HCT-116, 10 uM
T1 sequence (whole entry): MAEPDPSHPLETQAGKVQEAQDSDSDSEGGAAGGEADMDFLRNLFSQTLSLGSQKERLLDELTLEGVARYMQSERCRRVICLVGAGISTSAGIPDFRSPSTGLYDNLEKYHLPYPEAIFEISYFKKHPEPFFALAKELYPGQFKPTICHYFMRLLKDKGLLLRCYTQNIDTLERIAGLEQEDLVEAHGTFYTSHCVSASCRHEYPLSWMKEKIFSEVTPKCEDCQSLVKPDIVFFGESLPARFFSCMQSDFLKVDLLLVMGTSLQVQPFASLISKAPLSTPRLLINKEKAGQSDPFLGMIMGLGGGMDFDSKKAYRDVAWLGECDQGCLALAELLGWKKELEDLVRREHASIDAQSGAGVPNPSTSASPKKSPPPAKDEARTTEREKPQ

[2] = biological target: T2, NAD-dependent protein deacetylase sirtuin-1 (Homo sapiens, UniProt Q96EB6); assay: Inhibition of human recombinant SIRT1 using Fluor de Lys-SIRT as substrate incubated for 60 mins prior to substrate addition measured after 60 mins by fluorimetric analysis
T2 sequence (Q96EB6 whole entry): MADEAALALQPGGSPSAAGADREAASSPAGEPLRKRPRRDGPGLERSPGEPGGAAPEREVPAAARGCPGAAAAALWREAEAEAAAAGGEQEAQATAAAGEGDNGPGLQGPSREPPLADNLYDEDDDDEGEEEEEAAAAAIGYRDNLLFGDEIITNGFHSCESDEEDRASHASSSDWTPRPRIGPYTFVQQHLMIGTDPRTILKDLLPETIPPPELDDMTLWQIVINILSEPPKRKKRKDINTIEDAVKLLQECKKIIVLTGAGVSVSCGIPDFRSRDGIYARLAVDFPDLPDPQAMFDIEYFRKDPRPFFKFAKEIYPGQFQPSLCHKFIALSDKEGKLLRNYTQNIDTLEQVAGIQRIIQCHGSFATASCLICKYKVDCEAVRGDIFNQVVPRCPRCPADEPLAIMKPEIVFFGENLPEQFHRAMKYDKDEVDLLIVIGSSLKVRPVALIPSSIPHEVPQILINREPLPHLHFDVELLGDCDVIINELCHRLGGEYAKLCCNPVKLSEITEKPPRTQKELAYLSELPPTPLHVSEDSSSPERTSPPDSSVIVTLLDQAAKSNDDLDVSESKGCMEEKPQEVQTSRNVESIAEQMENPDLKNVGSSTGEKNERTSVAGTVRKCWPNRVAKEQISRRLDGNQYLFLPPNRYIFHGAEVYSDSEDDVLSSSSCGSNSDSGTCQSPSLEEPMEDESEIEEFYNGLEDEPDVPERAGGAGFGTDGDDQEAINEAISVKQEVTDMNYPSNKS
Procedure, shortened: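 Human recombinant SIRT1 run the same way: 60 min at 37 °C with 1 mM NAD⁺ and serial compound dilutions, then 25 μM Fluor de Lys-SIRT substrate for 60 min. Stopped with nicotinamide-containing Developer II and read 45 min later at ex 360/em 460 nm. IC₅₀ from logit regression of % inhibition vs control; means of ≥3 experiments.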

[3] = biological target: T3, NAD-dependent protein deacetylase sirtuin-1 (Homo sapiens) (UniProt Q96EB6); settings: HCT-116, 10 uM
T3 sequence (whole entry): T2 sequence (Q96EB6 whole entry)

[4] = biological target: T3, NAD-dependent protein deacetylase sirtuin-1 (Homo sapiens); assay: Inhibition of human recombinant SIRT1 using Fluor de Lys-SIRT as substrate at 100 uM incubated for 60 mins prior to substrate addition measured after 60 mins by fluorimetric analysis
Procedure, shortened: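 Single-point SIRT1 test at 100 μM compound. Human recombinant enzyme with 1 mM NAD⁺ at 37 °C for 60 min, then 25 μM Fluor de Lys-SIRT substrate for 60 min. Stopped with nicotinamide developer; fluorescence read at 360/460 nm after 45 min. Inhibition expressed as % relative to uninhibited control wells.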

[5] = biological target: T4, NAD-dependent protein deacetylase sirtuin-2 (Homo sapiens, UniProt Q8IXJ6); assay: Inhibition of human recombinant SIRT2 using Fluor de Lys-SIRT as substrate incubated for 60 mins prior to substrate addition measured after 60 mins by fluorimetric analysis
T4 sequence (Q8IXJ6 whole entry): T1 sequence (whole entry)
Procedure, shortened: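 Human recombinant SIRT2 preincubated with 1 mM NAD⁺ and serial compound dilutions for 60 min at 37 °C, then 25 μM Fluor de Lys-SIRT substrate added. Reaction stopped at 60 min with Developer II containing nicotinamide. Fluorescence read 45 min later at ex 360/em 460 nm. % inhibition taken against control wells. IC₅₀ obtained by regression of log[Inh] vs logit % inhibition; means of ≥3 experiments.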

inhibition [1] | IC50 [2] [µM] | inhibition [3] | inhibition [4] [%] | IC50 [5] [µM] | Compound
Active | 30 | – | – | – | N#C/C(=C\c1ccc(-c2cc(Cl)ccc2Cl)o1)C(=O)Nc1cccc2ncccc12
– | – | Active | – | – | NC(=O)C1CCCc2c1[nH]c1ccc(Cl)cc21 (stereo unspecified)
– | > 100 | – | 13 | 33 | NC(=O)c1ccccc1Nc1ccc(OCc2ccccc2)cc1
